The subject of one data set is OM-10.1 cells. In words: TNFα-induced provirus expression. The following applies: 24 h, read-out: TNFα EC50, inhibition of provirus expression. Type of data set: cell-based. The essentials: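 OM-10.1 cells seeded at 200,000 cells/well and co-treated with 1 ng/mL TNFα plus test compound or 0.1% DMSO for 24 h. Cells were fixed, permeabilized, stained for intracellular p24Gag (KC57-RD1) and scored on live-gated cells by flow cytometry. EC50s were derived after normalizing to TNFα-only controls.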

The subject of data set [1] is J-Lat 10.6 cells. In words: LRA-induced provirus expression. The class given is cell-based. The following applies: J-Lat 10.6, 24 h.
Data set [2] can be described thus: Viability of uninfected PBMCs. Type of data set: cell-based, human. Conditions: human, CC50, uninfected PBMCs, Viacount dye.
The next data set relates to PBMCs. Nature of the data set: Viability of uninfected PBMCs. The class given is cell-based, human. Conditions: 6 days, Viacount dye.
Data set [3] deals with HIV RNA in CD4+ T cell culture supernatants. Nature of the data set: Spontaneous viral RNA production in primary CD4+ T cells from donors with HIV. Type of data set: cell-based, human.
The next data set deals with class I and II HDAC. In words: Cellular HDAC activity assay. The class given is cell-based.
In another data set the test system is primary CD4+ T cells. Nature of the data set: Live cell counting of primary CD4+ T cell cultures. Type of data set: cell-based, human. The following applies: 30 nM. The essentials: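 CD4+ T cells came from five HIV-infected donors on suppressive ART (<50 copies/mL for ≥3 years), isolated from PBMCs by negative selection. 10⁶ cells per 1 mL R20+ (20% FBS) received 0.1% DMSO or 30 nM test compound for 24 h. Alternatively: 72 h treatment, wash, re-treatment in R20+ plus IL-2 for 72–96 h, wash, then 24 h compound-free. Cells were counted visually by trypan blue.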

A further data set has as its system J-Lat 9.2 cells. Nature of the data set: LRA-induced provirus expression. Type of data set: cell-based. Conditions: J-Lat 9.2, 24 h.
Data set [4] relates to J-Lat 10.6 cells. Type of data set: cell-based.
The next data set deals with Jurkat cells. In words: Jurkat cell viability, 24 h. Type of data set: cell-based. The following applies: 0.3 μM.
Where [5] appears, read: read-out: TNFα EC50, inhibition of provirus expression.
The mark [6] stands for this setting: 30 nM for 6 – 7 days, washed, 24 hours without compound.

Read-outs that look alike come from different tables or passages of the source.

As usually defined, the EC50 is the concentration needed to bring the measured effect to its halfway point. For orientation: CC50 means the concentration at which the toxic effect on the cells reaches its halfway point. Read a high CC50 as lower toxicity to the cells. By IC50 is commonly meant the midpoint of a concentration-inhibition curve. Consider `CN1CC[C@H](c2c(O)cc(O)c3c(=O)cc(-c4ccccc4Cl)oc23)[C@H](O)C1` [Flavopiridol, flavopiridol], for which the EC50 came to 13 ± 0.8 nM in the data set on OM-10.1 cells; 99 ± 2 nM in the data set with J-Lat 10.6 cells [1] (read-out: HMBA EC50, inhibition of provirus expression); 14 ± 2 nM with J-Lat 10.6 cells [1] (read-out: JQ1 EC50, inhibition of provirus expression); 19 ± 1 nM in the data set with J-Lat 10.6 cells [1] (setting [5]); 28 ± 3 nM with J-Lat 9.2 cells (read-out: Panobinostat EC50, inhibition of provirus expression); 9 ± 1 nM in the data set on J-Lat 9.2 cells (read-out: Prostratin EC50, inhibition of provirus expression). Further, in the data set on J-Lat 9.2 cells (setting [5]), the EC50 was determined as 8 ± 0.4 nM. Besides, the half-maximal cytotoxic concentration (CC50) at 6 days in [2] stood at 250 ± 60 nM. This compound also displayed a cytotoxic concentration (CC50) in the data set on PBMCs of 220 ± 40 nM. The “average reduction in total viral RNA across all cultures” value in data set [3] (setting [6]) worked out at 96.8%. In [3] (setting [6]), the “cultures with reduced viral RNA production” value is reported as 4 of 5. For the same compound, the “cultures with no viral RNA detected” value in data set [3] (30 nM for 6 – 7 days, washed, 24 hours, limit of detection 200 copies/mL) was “two”. The “average increase in viral RNA vs 0.1% DMSO” value in [3] (30 nM, 24 hours) is recorded as 7.1 fold. The “HIV RNA in culture supernatant” value in [3] (30 nM, 24 hours, CD4+ T cells from five donors with HIV) is 1.7*10^9 ± 3.1*10^9 viral copies/mL. Also, in the data set with class I and II HDAC (read-out: HDAC Inhibition IC50, Jurkat cells, 90 min, HDAC-Glo I/II), the half-inhibitory concentration (IC50) is greater than 1000 nM. Moreover, the “HDAC inhibition” value with class I and II HDAC (up to 1 μM, Jurkat) was “no HDAC inhibition was observed”. The live cell count with primary CD4+ T cells (24 hours) is 1.2*10^6 ± 5.6*10^5 cells/mL; in the data set on primary CD4+ T cells (after 6 – 7 days), 1.3*10^6 ± 3.9*10^5 cells/mL. Moreover, in the data set on J-Lat 10.6 cells [4] (10 nM for 21 days, J-Lat 10.6), the “GFP expression 14 days following washout, % of control levels” value came out at 59.7 ± 15.2%. Also, the “GFP expression 24 hours after washing, % of control GFP levels” value in the data set on J-Lat 10.6 cells [4] (10 nM for 21 days, washed, 24 h drug-free, J-Lat 10.6) is listed as 32.4 ± 3.6%. Moreover, the “GFP expression before wash-out, % of untreated cells” value in the data set on J-Lat 10.6 cells [4] (10 nM, 21 days, J-Lat 10.6) is 26.2 ± 9.6%. Also, the “reduction of spontaneous GFP expression vs 0.1% DMSO” value with J-Lat 10.6 cells [4] (10 nM, 21 days, J-Lat 10.6) is reported as 73.8 ± 9.6%. For the same compound, the “duration of reinforced latency following withdrawal in vitro” value in the data set with J-Lat 10.6 cells [4] (J-Lat 10.6, after 21 days' treatment) was no less than 14 days. For the same compound, in the data set with Jurkat cells, the “viability reduced vs 0.1% DMSO” value amounted to 38.8 ± 25%.

(Values after publication PMC8052299 (Biochemical pharmacology, 2021).)
